Laboratory results as given in paper PMC4969713 (Journal of Alzheimer's Disease, 2016).

Tests used:
[1] = tested on: male BALB/c mice; assay: Elevated Plus-Maze; format: in vivo; conditions: IP, Buspirone 5 mg/kg; for locomotion (total number of arm visits): M1 5 or 20 mg/kg, M2 1 and 5 mg/kg; for anxiolytic effect (open/closed arm time and visits, defecations): M2 0.05, 0.5, 1.0, 5.0 mg/kg
Outline: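 Elevated plus-maze in mice. Read-outs were open/closed arm time ratio, open/closed visit ratio, defecations and total visits. Each treated group was compared with the placebo group by Student t-test.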

[2] = tested on: male SHK mice; assay: Apomorphine-induced disruption of pre-pulse inhibition; format: in vivo; conditions: IP; apomorphine 20 mg/kg; Haloperidol 1 mg/kg
Outline: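 Male SHK mice received apomorphine as the pro-psychotic agent to disrupt pre-pulse inhibition. Groups: untreated control, apomorphine alone, haloperidol 1 mg/kg as positive control, and test compound at several doses. Groups were compared with the apomorphine-only group by Student test.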

[3] = tested on: male BALB/c mice; assay: Elevated Platform test; format: in vivo; conditions: IP; Lorazepam 0.05 mg/kg, AVN-101 0.2 mg/kg; initial 2 min
[4] = tested on: BALB/c mice; assay: Open Field test; format: in vivo; conditions: IP; Lorazepam 0.05 mg/kg, AVN-101 0.2 mg/kg
Outline: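 Male BALB/c mice received lorazepam 30 min or test compound 5 min before testing; controls received saline, with at least 8 per group. Time in the central zone was recorded during a 10-min exploration. Comparison with the control group used ANOVA with Fisher LSD.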

[5] = biological target: T1, 5-HT7 receptor (Homo sapiens, UniProt P34969); assay: Radioligand binding competition, 5-HT7
[6] = biological target: 5-HT6 receptor (Homo sapiens, UniProt P50406); assay: Radioligand binding competition, 5-HT6
[7] = Phase I pharmacokinetics, single PO dose; format: in vivo, human; conditions: for AUC0 - >∞ / Cmax / T1/2: label = substance analyzed, Means ± SD
[8] = biological target: hERG potassium channel (Homo sapiens, UniProt Q12809); assay: hERG single cell patch clamp in HEK cells; conditions: potassium currents, patch clamp
[9] = biological target: 5-HT4 receptor (Homo sapiens, UniProt Q13639); assay: Target panel binding, 5-HT4
[10] = biological target: T2, 5-HT2A receptor (Homo sapiens, UniProt P28223); assay: Radioligand binding competition, 5-HT2A
[11] = biological target: Adrenergic α1A (Homo sapiens, UniProt P35348); assay: Radioligand competition, adrenergic α1A; format: binding
[12] = biological target: Adrenergic α2A (Homo sapiens, UniProt P08913); assay: Radioligand competition, adrenergic α2A; format: binding
[13] = Pharmacokinetics in dogs; format: in vivo, dogs (Beagle); conditions: for AUC0 - >∞ / Cmax / T1/2 / Tmax: label = substance analyzed
[14] = biological target: 5-HT3 receptor (Homo sapiens, UniProt P46098); assay: Target panel binding, 5-HT3
[15] = biological target: T3, 5-HT2C receptor (Homo sapiens, UniProt P28335); assay: Radioligand binding competition, 5-HT2C
T3 sequence (P28335 33-458): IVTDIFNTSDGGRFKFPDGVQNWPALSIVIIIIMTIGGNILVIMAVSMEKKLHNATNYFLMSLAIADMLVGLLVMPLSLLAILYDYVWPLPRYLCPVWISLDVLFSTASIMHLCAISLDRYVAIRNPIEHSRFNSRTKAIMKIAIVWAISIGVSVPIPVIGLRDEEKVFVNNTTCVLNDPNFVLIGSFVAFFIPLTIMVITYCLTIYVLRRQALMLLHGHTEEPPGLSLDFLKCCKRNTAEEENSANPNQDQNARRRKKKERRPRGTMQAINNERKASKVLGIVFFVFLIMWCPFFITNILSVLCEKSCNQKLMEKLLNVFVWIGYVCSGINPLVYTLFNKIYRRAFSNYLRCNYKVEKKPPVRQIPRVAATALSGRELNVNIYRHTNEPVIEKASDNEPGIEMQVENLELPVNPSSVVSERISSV

[16] = biological target: histamine H1 receptor (Homo sapiens, UniProt P35367); assay: Radioligand binding competition, histamine H1
[17] = biological target: histamine H2 receptor (Homo sapiens, UniProt P25021); assay: Radioligand binding competition, histamine H2
[18] = Caco-2 permeability; conditions: human
[19] = biological target: T1, 5-HT7 receptor; conditions: at 1μM; cited from earlier work
[20] = tested on: 5-HT1B receptor; conditions: at 1μM; cited from earlier work
[21] = biological target: T2, 5-HT2A receptor; conditions: at 1μM; cited from earlier work
[22] = tested on: male BALB/c mice; assay: Passive avoidance, scopolamine-induced amnesia, mice; format: in vivo; conditions: highest dose tested, 1 mg/kg
[23] = tested on: male BALB/c mice; conditions: acute pre-dosing; cited from earlier work
[24] = biological target: T3, 5-HT2C receptor; conditions: at 1μM; cited from earlier work
[25] = tested on: male BALB/c mice; assay: Novel object recognition, scopolamine-induced; format: in vivo; conditions: 1.0 mg/kg scopolamine; memantine 10 mg/kg; SB-742457 0.2 or 1.0 mg/kg
Outline: (§1)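 All drugs were dissolved in saline and given IP; control animals received saline vehicle. Each group had at least 8 male BALB/c mice. Read-out was novel object recognition index, reported as mean ± SE.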

[26] = biological target: 5-HT2B receptor (Homo sapiens, UniProt P41595); conditions: at 1μM; cited from earlier work
[27] = tested on: male BALB/c mice; assay: Novel object recognition, MK-801-induced; format: in vivo; conditions: 0.2 mg/kg MK-801; memantine 10 mg/kg; SB-742457 0.2 or 1.0 mg/kg
Outline: as §1

[28] = tested on: BALB/c mice; assay: Morris water maze, scopolamine-induced amnesia; format: in vivo; conditions: IP; AVN-101 0.2 mg/kg; Tacrine 3 mg/kg; donepezil 1 mg/kg; scopolamine 1.5 mg/kg
Outline: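 Scopolamine-induced amnesia model in male BALB/c mice. Read-out was time spent in the quadrant where the escape platform had been during the two preceding training days, reported as mean ± SE.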

[29] = tested on: Monkeys (Macaca mulatta); assay: Q-T interval, monkeys; format: in vivo; conditions: 15 mg/kg IV
[30] = tested on: femur bone marrow cells; assay: Chromosomal aberrations in femur bone marrow cells; format: in vivo, mice; conditions: 20 mg/kg PO single dose, males
Outline: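 Mice 8–12 weeks old, male and female, were dosed orally with test compound or cyclophosphamide 20 mg/kg. Schedule was single dose with kill at 24 h, or qd for 5 days with kill 6 h after the last dose. Colchicine 4 mg/kg was given orally 2.5 h before decapitation. Femur marrow was put into 0.55% KCl at 37°C for 15 min, then spun. Scoring covered 100 metaphases per animal (500 per group), expressed as % aberrant cells.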

[31] = tested on: BALB/c mice; assay: Passive avoidance, MK-801-induced amnesia, mice; format: in vivo; conditions: IP

T1 sequence (P34969 whole entry): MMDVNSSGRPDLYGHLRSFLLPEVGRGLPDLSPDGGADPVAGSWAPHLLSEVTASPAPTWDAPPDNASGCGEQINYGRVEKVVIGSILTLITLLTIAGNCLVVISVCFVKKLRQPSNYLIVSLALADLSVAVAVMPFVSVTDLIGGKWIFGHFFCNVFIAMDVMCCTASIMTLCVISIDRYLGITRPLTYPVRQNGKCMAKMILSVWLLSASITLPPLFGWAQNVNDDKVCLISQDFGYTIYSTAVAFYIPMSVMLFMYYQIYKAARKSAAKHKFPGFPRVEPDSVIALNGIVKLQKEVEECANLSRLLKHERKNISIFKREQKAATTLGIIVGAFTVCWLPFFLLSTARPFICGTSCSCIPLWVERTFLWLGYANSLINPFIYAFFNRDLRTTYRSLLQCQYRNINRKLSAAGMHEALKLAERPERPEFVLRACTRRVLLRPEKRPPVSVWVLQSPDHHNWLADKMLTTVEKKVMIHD
histamine H1 receptor, sequence (P35367 whole entry, species assumed): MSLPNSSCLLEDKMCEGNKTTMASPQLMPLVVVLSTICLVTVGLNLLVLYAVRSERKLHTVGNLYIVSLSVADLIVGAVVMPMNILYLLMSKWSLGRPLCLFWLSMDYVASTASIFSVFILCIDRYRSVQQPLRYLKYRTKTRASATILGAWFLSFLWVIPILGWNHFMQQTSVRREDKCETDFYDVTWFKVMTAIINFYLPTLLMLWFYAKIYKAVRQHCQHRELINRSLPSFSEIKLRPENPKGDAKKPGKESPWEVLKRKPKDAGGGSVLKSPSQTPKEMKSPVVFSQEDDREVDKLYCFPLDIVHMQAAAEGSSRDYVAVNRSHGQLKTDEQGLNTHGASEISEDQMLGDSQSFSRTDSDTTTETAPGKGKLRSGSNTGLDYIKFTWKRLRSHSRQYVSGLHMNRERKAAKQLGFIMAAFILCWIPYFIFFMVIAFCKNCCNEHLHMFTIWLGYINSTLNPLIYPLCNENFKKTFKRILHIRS
T2 sequence (P28223 whole entry): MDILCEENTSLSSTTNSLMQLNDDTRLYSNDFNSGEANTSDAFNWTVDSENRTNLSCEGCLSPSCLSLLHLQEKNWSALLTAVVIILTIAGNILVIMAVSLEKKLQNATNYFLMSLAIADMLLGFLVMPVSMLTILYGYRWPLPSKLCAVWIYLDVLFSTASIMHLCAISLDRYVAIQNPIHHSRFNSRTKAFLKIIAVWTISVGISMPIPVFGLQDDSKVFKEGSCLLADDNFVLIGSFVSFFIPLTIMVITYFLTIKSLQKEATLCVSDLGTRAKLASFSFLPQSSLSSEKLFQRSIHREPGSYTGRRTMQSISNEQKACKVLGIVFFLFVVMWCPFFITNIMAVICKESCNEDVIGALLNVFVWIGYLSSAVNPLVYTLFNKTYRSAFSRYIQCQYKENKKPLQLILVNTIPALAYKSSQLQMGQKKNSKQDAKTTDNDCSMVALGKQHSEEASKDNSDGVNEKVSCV
histamine H2 receptor, sequence (P25021 whole entry): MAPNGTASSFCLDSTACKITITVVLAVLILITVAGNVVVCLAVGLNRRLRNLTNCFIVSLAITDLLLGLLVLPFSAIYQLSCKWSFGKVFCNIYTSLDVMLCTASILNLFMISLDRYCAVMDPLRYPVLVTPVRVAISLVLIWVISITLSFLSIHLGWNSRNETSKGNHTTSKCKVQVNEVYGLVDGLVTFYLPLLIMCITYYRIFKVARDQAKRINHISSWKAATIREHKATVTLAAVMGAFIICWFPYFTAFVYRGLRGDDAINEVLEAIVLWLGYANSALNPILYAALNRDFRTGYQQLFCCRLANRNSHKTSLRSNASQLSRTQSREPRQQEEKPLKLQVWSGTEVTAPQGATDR
5-HT6 receptor, sequence (P50406 whole entry): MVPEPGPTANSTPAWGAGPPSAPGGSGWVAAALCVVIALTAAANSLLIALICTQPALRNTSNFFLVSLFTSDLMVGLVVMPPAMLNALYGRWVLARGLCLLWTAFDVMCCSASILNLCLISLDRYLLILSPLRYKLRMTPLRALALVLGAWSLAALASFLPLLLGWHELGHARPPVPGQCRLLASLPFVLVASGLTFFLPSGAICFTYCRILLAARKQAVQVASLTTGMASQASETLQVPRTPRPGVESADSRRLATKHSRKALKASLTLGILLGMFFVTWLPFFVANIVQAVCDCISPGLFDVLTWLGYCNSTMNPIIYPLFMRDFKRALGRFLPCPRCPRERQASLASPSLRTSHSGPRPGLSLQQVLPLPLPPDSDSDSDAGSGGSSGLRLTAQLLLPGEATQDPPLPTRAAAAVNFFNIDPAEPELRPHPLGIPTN
hERG potassium channel, sequence (Q12809 whole entry): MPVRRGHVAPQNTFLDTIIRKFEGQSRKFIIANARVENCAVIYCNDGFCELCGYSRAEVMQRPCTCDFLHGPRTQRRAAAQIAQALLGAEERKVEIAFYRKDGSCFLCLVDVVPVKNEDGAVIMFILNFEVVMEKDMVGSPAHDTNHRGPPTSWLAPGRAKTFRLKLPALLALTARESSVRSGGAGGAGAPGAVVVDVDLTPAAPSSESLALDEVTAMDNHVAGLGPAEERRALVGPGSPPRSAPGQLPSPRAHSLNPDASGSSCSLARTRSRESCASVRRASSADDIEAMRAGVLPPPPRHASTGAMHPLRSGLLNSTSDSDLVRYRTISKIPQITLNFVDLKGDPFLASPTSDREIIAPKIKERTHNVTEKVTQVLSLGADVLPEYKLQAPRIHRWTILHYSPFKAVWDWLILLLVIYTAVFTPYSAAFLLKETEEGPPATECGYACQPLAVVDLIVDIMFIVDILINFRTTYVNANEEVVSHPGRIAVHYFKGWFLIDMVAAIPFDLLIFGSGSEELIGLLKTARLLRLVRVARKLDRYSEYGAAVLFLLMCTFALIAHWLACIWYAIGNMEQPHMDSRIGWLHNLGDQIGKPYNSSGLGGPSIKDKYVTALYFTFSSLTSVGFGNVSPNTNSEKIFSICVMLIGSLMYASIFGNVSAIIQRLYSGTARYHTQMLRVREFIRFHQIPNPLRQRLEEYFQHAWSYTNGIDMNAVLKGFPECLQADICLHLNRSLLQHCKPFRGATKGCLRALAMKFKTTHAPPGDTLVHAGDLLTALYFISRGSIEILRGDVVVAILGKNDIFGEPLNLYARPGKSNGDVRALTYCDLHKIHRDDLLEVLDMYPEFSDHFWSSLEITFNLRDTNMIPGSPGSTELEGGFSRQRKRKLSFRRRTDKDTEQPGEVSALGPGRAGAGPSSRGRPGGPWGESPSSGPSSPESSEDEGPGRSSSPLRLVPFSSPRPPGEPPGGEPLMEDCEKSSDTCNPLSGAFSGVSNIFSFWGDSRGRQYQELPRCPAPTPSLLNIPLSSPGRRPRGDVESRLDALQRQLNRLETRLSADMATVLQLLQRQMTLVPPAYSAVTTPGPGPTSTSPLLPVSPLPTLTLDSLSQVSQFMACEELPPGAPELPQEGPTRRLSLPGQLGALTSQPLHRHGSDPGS
5-HT2B receptor, sequence (P41595 whole entry): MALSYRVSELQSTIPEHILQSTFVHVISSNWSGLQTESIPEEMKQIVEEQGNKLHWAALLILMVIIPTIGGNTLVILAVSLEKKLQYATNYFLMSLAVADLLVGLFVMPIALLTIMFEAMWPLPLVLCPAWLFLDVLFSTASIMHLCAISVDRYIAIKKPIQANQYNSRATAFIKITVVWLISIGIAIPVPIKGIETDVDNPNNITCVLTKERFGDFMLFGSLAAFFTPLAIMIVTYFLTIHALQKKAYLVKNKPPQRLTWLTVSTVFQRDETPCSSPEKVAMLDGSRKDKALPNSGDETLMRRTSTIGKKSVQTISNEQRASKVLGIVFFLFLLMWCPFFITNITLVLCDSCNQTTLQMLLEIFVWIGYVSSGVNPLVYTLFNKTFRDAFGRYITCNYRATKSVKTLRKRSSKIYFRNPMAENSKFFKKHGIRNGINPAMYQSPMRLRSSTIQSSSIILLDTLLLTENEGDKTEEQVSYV
5-HT4 receptor, sequence (Q13639 whole entry): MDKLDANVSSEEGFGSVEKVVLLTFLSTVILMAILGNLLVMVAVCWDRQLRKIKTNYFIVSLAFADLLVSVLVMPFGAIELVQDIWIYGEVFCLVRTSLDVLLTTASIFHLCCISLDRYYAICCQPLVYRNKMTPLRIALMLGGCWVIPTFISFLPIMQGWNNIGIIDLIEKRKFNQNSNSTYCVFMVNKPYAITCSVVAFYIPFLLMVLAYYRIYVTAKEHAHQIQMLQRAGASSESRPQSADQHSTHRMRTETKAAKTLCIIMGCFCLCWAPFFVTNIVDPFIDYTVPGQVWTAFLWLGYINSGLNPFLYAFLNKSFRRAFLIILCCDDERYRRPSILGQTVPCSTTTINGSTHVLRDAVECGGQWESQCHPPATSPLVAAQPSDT
5-HT3 receptor, sequence (P46098 24-478): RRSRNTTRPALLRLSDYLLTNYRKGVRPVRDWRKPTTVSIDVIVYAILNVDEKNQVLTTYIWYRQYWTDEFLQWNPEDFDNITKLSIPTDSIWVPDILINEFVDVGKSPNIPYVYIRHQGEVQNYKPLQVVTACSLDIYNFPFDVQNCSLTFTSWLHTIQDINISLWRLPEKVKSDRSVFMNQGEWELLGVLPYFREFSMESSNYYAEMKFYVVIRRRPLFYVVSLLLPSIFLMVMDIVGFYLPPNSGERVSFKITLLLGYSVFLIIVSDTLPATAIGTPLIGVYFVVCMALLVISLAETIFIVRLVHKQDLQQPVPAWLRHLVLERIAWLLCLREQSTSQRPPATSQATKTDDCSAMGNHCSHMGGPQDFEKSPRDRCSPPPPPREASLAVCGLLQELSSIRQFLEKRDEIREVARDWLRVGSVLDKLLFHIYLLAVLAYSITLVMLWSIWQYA

With `O=C1CC2(CCCC2)CC(=O)N1CCCCN1CCN(c2ncccn2)CC1` [Buspirone, reference compound] the “locomotion (total number of arm visits)” value [1] was “had no effect on total number of arm visits” and the “anxiolytic effect (open/closed arm time and visits, defecations)” value [1] was “clear anxiolytic effects”.

In the case of `O=C(CCCN1CCC(O)(c2ccc(Cl)cc2)CC1)c1ccc(F)cc1` [Haloperidol, reference compound], the “effect on apomorphine-induced disruption of PPI” value [2] is reported as “able to prevent”.

For `O=C1Nc2ccc(Cl)cc2C(c2ccccc2Cl)=NC1O` (stereo not shown) [Lorazepam, reference compound], the “duration of freezing behavior” value [3] was “significantly reduced duration of the freezing behavior” and the “time spent in the central area” value [4] was “significant anxiolytic effect”.

In the case of `Cc1ccc2c(c1)c1c(n2CC(O)c2ccccc2)CCN(C)C1` (stereo not shown) [M1, 2-(2,8-dimethyl-1,2,3,4-tetrahydro-pyrido[[4,3-b]]indol-5-yl)-1-phenyl-ethan-ol], the Ki [5] is reported as 7.72 nM, the “locomotion (total number of arm visits)” value [1] is reported as “some reduction in mice locomotor activity” and the “anxiolytic effect (open/closed arm time and visits, defecations)” value [1] is reported as “clear anxiolytic effects”. The “lower affinity compared to AVN-101” value [6] was 4 fold, the “AUC0 - >∞” value ([7]; AVN-101 PO 2 mg) was 0.22 ± 0.116 ng·h/mL and the Cmax ([7]; AVN-101 PO 2 mg) was 0.0561 ± 0.0182 ng/mL. For the same compound, the T1/2 ([7]; AVN-101 PO 2 mg) was 2.49 ± 1.2 h, the “AUC0 - >∞” value ([7]; AVN-101 PO 4 mg) was 0.555 ± 0.297 ng·h/mL and the Cmax ([7]; AVN-101 PO 4 mg) was 0.112 ± 0.0381 ng/mL. The T1/2 ([7]; AVN-101 PO 4 mg) was 2.48 ± 1.27 h, the “AUC0 - >∞” value ([7]; AVN-101 PO 10 mg) was 1.41 ± 0.688 ng·h/mL and the Cmax ([7]; AVN-101 PO 10 mg) was 0.292 ± 0.176 ng/mL. The T1/2 ([7]; AVN-101 PO 10 mg) was 2.8 ± 1.71 h, the “AUC0 - >∞” value ([7]; AVN-101 PO 20 mg) was 3.1 ± 0.87 ng·h/mL and the Cmax ([7]; AVN-101 PO 20 mg) was 0.635 ± 0.311 ng/mL. For the same compound, the T1/2 ([7]; AVN-101 PO 20 mg) was 3.85 ± 0.56 h, the Tmax ([7]; after PO AVN-101) was “around 1 h” and the IC50 [8] was 1630 nM. The interaction [9] was “Neither AVN-101 nor its metabolites, M1 and M2, seem to interact”, the “lower affinity compared to AVN-101” value [10] was 2 fold and the “affinity compared to AVN-101” value [11] was “practically same affinity”. The “lower affinity compared to AVN-101” value [12] was 3 fold, the Fabs ([13]; M1 PO 5 mg/kg vs IV 1 mg/kg) was 8.4% and the “AUC0 - >∞” value ([13]; after AVN-101 IV 2 mg/kg) was 264.6 ng·min/mL. The Cmax ([13]; after AVN-101 IV 2 mg/kg) was 5.7 ng/mL, the T1/2 ([13]; after AVN-101 IV 2 mg/kg) was 0.857 h and the Tmax ([13]; after AVN-101 IV 2 mg/kg) was 0.083 h. For the same compound, the “AUC0 - >∞” value ([13]; after AVN-101 PO 10 mg/kg) was 8,995 min×ng/mL, the Cmax ([13]; after AVN-101 PO 10 mg/kg) was 30.1 ng/mL and the T1/2 ([13]; after AVN-101 PO 10 mg/kg) was 2.582 h. The Tmax ([13]; after AVN-101 PO 10 mg/kg) was 1 h, the “AUC0 - >∞” value ([13]; after M1 IV 1 mg/kg) was 25,894 min×ng/mL and the Cmax ([13]; after M1 IV 1 mg/kg) was 4,550 ng/mL. The T1/2 ([13]; after M1 IV 1 mg/kg) was 0.958 h, the Tmax ([13]; after M1 IV 1 mg/kg) was 0.017 h and the “AUC0 - >∞” value ([13]; after M1 PO 5 mg/kg) was 10,828 min×ng/mL. For the same compound, the Cmax ([13]; after M1 PO 5 mg/kg) was 43 ng/mL, the T1/2 ([13]; after M1 PO 5 mg/kg) was 2.308 h and the Tmax ([13]; after M1 PO 5 mg/kg) was 2 h. For the same compound, the interaction [14] was “Neither AVN-101 nor its metabolites, M1 and M2, seem to interact”, the “lower affinity compared to AVN-101” value [15] was 7 fold and the Ki [16] was roughly 48 nM. The “lower affinity compared to AVN-101” value [16] was 83 fold and the “lower affinity compared to AVN-101” value [17] was 9 fold.

Compound `COC(=O)c1ccccc1-c1c2ccc(=N)cc-2oc2cc(N)ccc12` [Rhodamine123, reference compound] has a Papp [18] of 0.6 ± 0.2 ×10⁻⁶ cm/s and a Papp B→A [18] of 6.8 ± 0.4 ×10⁻⁶ cm/s.

For `O=S(=O)(c1ccccc1)c1cnc2c(N3CCNCC3)cccc2c1` [SB-742457], the binding inhibition [19] is given as roughly 25%, the radioligand displacement [20] is given as 86% and the IC50 [5] is given as 1270 nM. The radioligand displacement [21] was 91%, the preventative effect [22] was “very mild preventative effect” and the “effective dose range, scopolamine-induced amnesia passive avoidance” value [23] was 0.5 to 4.5 mg/kg. For the same compound, the radioligand displacement [24] was 85%, the “effect on deficit in novel object recognition” value (“effect on deficit” below) [25] was “not statistically effective” and the radioligand displacement [26] was 88%. For the same compound, the “effect on deficit” value [27] was “not statistically effective”.

In the case of `Nc1c2c(nc3ccccc13)CCCC2` [Tacrine], the “effect on scopolamine-induced amnesia (time in platform quadrant)” value [28] is reported as “significant prevention”.

With `CCCCc1oc2ccccc2c1C(=O)c1cc(I)c(OCCN(CC)CC)c(I)c1` [amiodaron, reference compound] the “effect on heart rate” value [29] was “no effect on the heart rate”.

For `O=P1(N(CCCl)CCCl)NCCCO1` (stereo not shown) [cyclophosphomide, reference compound], the “Cells with multiple aberrations” value [30] was 6.2%, the “Total altered metaphases (%)” value [30] was 20.8 ± 1.8% and the “cells with aberration, Double fragment” value [30] was 0.4%. For the same compound, the “cells with aberration, Single fragment” value [30] was 19.8%, the “cells with aberration, exchanges” value [30] was 1.0% and the “cells with aberration, gaps” value [30] was 0.2%.

In the case of `COc1cc2c(cc1OC)C(=O)C(CC1CCN(Cc3ccccc3)CC1)C2` (stereo not shown) [donepezil], the “effect on scopolamine-induced amnesia (time in platform quadrant)” value [28] is reported as “not as effective”.

For `CC12CC3CC(C)(C1)CC(N)(C3)C2` [memantine], the “effect on deficit” value [25] was “not statistically effective”, the “effect on deficit” value [27] was “not statistically effective” and the “effect on MK-801-induced amnesia” value [31] was “not active”.
